Results as given in the RNAGym collection of RNA variant scans (doi:10.1126/science.aae0568).
Fewer inactive variants are shown than the library holds.

B1: tRNA (parent)
chain: GUUCCGUUGGCGUAAUGGUAACGCGUCUCCCUCCUAAGGAGAAGACUGCGGGUUCGAGUCCCGUACGGAACG

Variants of: B1
Experiment: yeast fitness relative to wild type (ratio to wild type); higher = fitter; tRNA-Arg(CCU), competitive growth, 37 C, YPD
Method in brief: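 Changes in genotype frequencies gave Darwinian fitness relative to wild type. Frequencies were read by 100-nucleotide paired-end sequencing of gene amplicons before and after pooled Saccharomyces cerevisiae strains, carrying tRNA-Arg(CCU) gene variants at the native locus, were competed in YPD at 37°C for 24 hours in six replicates. A genotype was kept only with ≥ 100 starting reads, and estimates < 0.5 were set to 0.5.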

Going from U7A C27U U32C to U7A C11A A14C C34A, the yeast fitness falls from 0.575 to no more than 0.5.

U7A C49U U59C C62G and U7A A37C A43C A65G cannot be ordered by yeast fitness: no more than 0.5 for the first, no more than 0.5 for the second.

Going from U7A A37G A40G A43G G52C U59G to U7A A20G G23A C24U U35A C60A A69C, the yeast fitness falls from 0.556 to 0.548.

U7A G23A C30U C33A G41C A42U and U7A A21G C30G cannot be ordered by yeast fitness: no more than 0.5 for the first, no more than 0.5 for the second.

U7A A36G A43G C62A and U7A C33G C60G G63A cannot be ordered by yeast fitness: no more than 0.5 for the first, no more than 0.5 for the second.

U7A A21C C29U A37G A57G and U7A G10A C33A A36C C61U C66U cannot be ordered by yeast fitness: no more than 0.5 for the first, no more than 0.5 for the second.

G6C U53A C61U and U7A A45C U47A G68A cannot be ordered by yeast fitness: no more than 0.5 for the first, no more than 0.5 for the second.

Compared with U7A, U7A C49G C66A is lower in yeast fitness: 0.826 for the first, no more than 0.5 for the second.

U7A G17C C24G C29A G48C and U7A G9C G17C C61U G68C cannot be ordered by yeast fitness: no more than 0.5 for the first, no more than 0.5 for the second.

U7A G10A A15U C46A and U7A C30U C66U cannot be ordered by yeast fitness: no more than 0.5 for the first, no more than 0.5 for the second.

Compared with U7A G10C U26C C27G U32A, U7A G18C A70U is higher in yeast fitness: no more than 0.5 for the first, 0.662 for the second.

U7A C31G A70U and U7A G10A C33A A36C A70U cannot be ordered by yeast fitness: no more than 0.5 for the first, no more than 0.5 for the second.

Going from U7A G38A A43U to U7A A20G G23A U26G A69C, the yeast fitness falls from 0.53 to no more than 0.5.

Going from U7A C22A C30U C61U G67A G68U to U7A A70U, the yeast fitness rises from no more than 0.5 to 0.689.

Compared with U7A A70G, U7A C29G U64C is lower in yeast fitness: 0.829 for the first, no more than 0.5 for the second.

Going from U7A C46G G51A A65C to U7A C27U C30G G38C C49U A65G, the yeast fitness rises from no more than 0.5 to 0.664.

First: U7A C33A A45C C49U
Second: U7A C34A
The yeast fitness of the first is lower: no more than 0.5 for the first, 0.662 for the second.

Going from U7A C27A U28C C49A to U7A G10A C33A A36C G67C, the yeast fitness falls from 0.622 to no more than 0.5.

U7A A14U G68A and U7A A40U C55G G63C cannot be ordered by yeast fitness: no more than 0.5 for the first, no more than 0.5 for the second.

U7A C11U A40G A42U C62A and U7A G23A C62U cannot be ordered by yeast fitness: no more than 0.5 for the first, no more than 0.5 for the second.

U7A C11G C27U A37C G51C and U7A G17A U32C cannot be ordered by yeast fitness: no more than 0.5 for the first, no more than 0.5 for the second.

Compared with U7A G23A C29A, U7A G18C U35C A70U is lower in yeast fitness: 0.531 for the first, no more than 0.5 for the second.

First: U7A C30U A65C
Second: U7A A42G C46G A65C
The yeast fitness of the first is lower: 0.633 for the first, 0.66 for the second.

First: U7A A20C U28C G58C
Second: U7A C49U C62G
The yeast fitness of the first is higher: 0.647 for the first, 0.603 for the second.

First: U7A A42U
Second: U7A C22A C24U A36U
The yeast fitness of the first is higher: 0.696 for the first, no more than 0.5 for the second.

Compared with U7A A37U C62A, U7A C27U C46G is higher in yeast fitness: 0.571 for the first, 0.691 for the second.

First: U7A C22G
Second: U7A A15G G23A C27A U28C C29G C61A
The yeast fitness of the first is higher: 0.669 for the first, no more than 0.5 for the second.

Going from U7A G12C A14G A21C C24U G38A U54C C66A to U7A C29A G58A C61G, the yeast fitness rises from no more than 0.5 to 0.604.

U7A C27U C66A and U7A A45U C60A cannot be ordered by yeast fitness: no more than 0.5 for the first, no more than 0.5 for the second.

Compared with G6C U59C, G6U C11A U13A G52A C61U A69C is lower in yeast fitness: 0.656 for the first, 0.527 for the second.

First: U7A G25A A65U
Second: U7A C49A G56A
The yeast fitness of the first is higher: 0.765 for the first, 0.594 for the second.

Going from U7A C31A G39C G56C to G6U A21G A70G, the yeast fitness rises from no more than 0.5 to 0.562.

U7A A42C C62U and U7A C31G G51A U64A C66U G68C cannot be ordered by yeast fitness: no more than 0.5 for the first, no more than 0.5 for the second.

First: U7A C30A C31G A43U U54G C62G
Second: G6U C33U
The yeast fitness of the first is lower: no more than 0.5 for the first, 0.562 for the second.

Going from U7A C29G A36C G67A to U7A C33G, the yeast fitness rises from no more than 0.5 to 0.59.

Compared with U7A C33U, U7A C11G C31G U32C A43U is lower in yeast fitness: 0.592 for the first, no more than 0.5 for the second.

Compared with U7A A57G, U7A A57C is lower in yeast fitness: 0.759 for the first, 0.54 for the second.

Going from U7A A20G C46G to U7A A20G A43C A57U, the yeast fitness falls from 0.507 to no more than 0.5.

First: G6C U53C C62U
Second: U7A C27U A69U
The yeast fitness of the first is lower: 0.589 for the first, 0.691 for the second.

Going from U7A A45U to U7A A42G C46A C55G, the yeast fitness falls from 0.672 to no more than 0.5.

Going from U7A C30U to U7A A20G C31A, the yeast fitness falls from 0.614 to no more than 0.5.

First: U7A G38A
Second: U7A G10A A20C C29A U64C
The yeast fitness of the first is higher: 0.695 for the first, no more than 0.5 for the second.

First: U7A A21C U54C
Second: G6U C27G
The yeast fitness of the first is lower: no more than 0.5 for the first, 0.545 for the second.

First: U7A A36U C55U A65U
Second: U7A C24U C30U C31G A57G
The yeast fitness of the first is higher: 0.555 for the first, no more than 0.5 for the second.

First: U7A C34G C62A
Second: U7A C11U A36U C62U C66U
The yeast fitness of the first is higher: 0.696 for the first, no more than 0.5 for the second.

U7A C31G U64A C66U G68C A69G and U7A G10A C33A A36C G50U cannot be ordered by yeast fitness: no more than 0.5 for the first, no more than 0.5 for the second.

First: U7A C30U C46U C49U
Second: U7A A20C
The yeast fitness of the first is lower: no more than 0.5 for the first, 0.733 for the second.

Compared with U7A A20G, U7A C24U C33A G50A A65C is lower in yeast fitness: 0.713 for the first, no more than 0.5 for the second.

First: U7A C11A C33U C55G G56A
Second: G6U U32C
The yeast fitness of the first is higher: 0.838 for the first, 0.766 for the second.

U7A G9C G17C G50A and U7A G10A C31G cannot be ordered by yeast fitness: no more than 0.5 for the first, no more than 0.5 for the second.

Compared with U7A A43C G48A A57C G68U, U7A G9C G17C G48A is higher in yeast fitness: no more than 0.5 for the first, 0.525 for the second.

Going from U7A C60G A69G to U7A A14C C27U A45U G67A, the yeast fitness falls from 0.588 to no more than 0.5.

G6U G44C G56C and U7A A42C U47A G63C A69C cannot be ordered by yeast fitness: no more than 0.5 for the first, no more than 0.5 for the second.

Going from U7A G9A U13G G56A to U7A A43G G51C, the yeast fitness rises from no more than 0.5 to 0.537.

G6C U35A G44C C60A and U7A G10C G17A C22U C27G cannot be ordered by yeast fitness: no more than 0.5 for the first, no more than 0.5 for the second.

Compared with U7A C29U C33U U54A, G6C U47A G51C is higher in yeast fitness: no more than 0.5 for the first, 0.525 for the second.

U7A A20G G68A and U7A A20G G23A A40G U47C A70C cannot be ordered by yeast fitness: no more than 0.5 for the first, no more than 0.5 for the second.

U7A G12A C24U G25C A42U and U7A G18U C31U C49G cannot be ordered by yeast fitness: no more than 0.5 for the first, no more than 0.5 for the second.

Going from U7A A21C A45G to U7A C27A G50C C60U A70C, the yeast fitness falls from 0.571 to no more than 0.5.

U7A C29G G67U and U7A G12C C34U cannot be ordered by yeast fitness: no more than 0.5 for the first, no more than 0.5 for the second.

Going from U7A C11U U47A to G6C U54G, the yeast fitness rises from no more than 0.5 to 0.587.

Going from G6C U54C to U7A C62U, the yeast fitness falls from 0.898 to 0.888.

U7A G9C C30U C34G and U7A C11A C30A cannot be ordered by yeast fitness: no more than 0.5 for the first, no more than 0.5 for the second.

U7A G10A A20C C29A U54A C55U and U7A G38C A70G cannot be ordered by yeast fitness: no more than 0.5 for the first, no more than 0.5 for the second.

Going from U7A G12A A20G G23A U26G to U7A A20G G23A U26G, the yeast fitness rises from no more than 0.5 to 0.548.

First: U7A C22U U54C C66U G68C A69U
Second: U7A G18A A36C U47A G68A
The yeast fitness of the first is higher: 0.567 for the first, 0.508 for the second.

Compared with U7A A40U A43C, U7A C60G G67C is lower in yeast fitness: 0.656 for the first, no more than 0.5 for the second.

Going from U7A A21U G41A to U7A A21U G38C A45G U59A, the yeast fitness falls from 0.619 to no more than 0.5.

Going from U7A G23A C29A C55A to G6U A65C, the yeast fitness rises from no more than 0.5 to 0.799.

U7A A15U U53C and U7A G10C C22U C27G G67A cannot be ordered by yeast fitness: no more than 0.5 for the first, no more than 0.5 for the second.

First: U7A C27A C29G C30G G51A
Second: G6C U53C C62U C66U
The yeast fitness of the first is higher: 0.535 for the first, no more than 0.5 for the second.

Going from U7A G10A A15U A43G G50A to U7A G9C G17C G48A C66U, the yeast fitness falls from 0.53 to no more than 0.5.

Going from G6U C34U to U7A C30U G50C, the yeast fitness falls from 0.573 to no more than 0.5.

U7A A20C G50A and U7A C29U C34A G50C A65C cannot be ordered by yeast fitness: no more than 0.5 for the first, no more than 0.5 for the second.

First: U7A A15C C55G
Second: U7A A15U A40G G68C
The yeast fitness of the first is lower: no more than 0.5 for the first, 0.514 for the second.

First: U7A A57U U59A A69C
Second: U7A A40U G67A
The yeast fitness of the first is higher: 0.702 for the first, no more than 0.5 for the second.

Compared with U7A G10A C33A A36C A69C, U7A G10A G41C A42U C46A C61G is higher in yeast fitness: no more than 0.5 for the first, 0.561 for the second.

First: U7A G23A
Second: U7A G23C
The yeast fitness of the first is higher: 0.722 for the first, 0.519 for the second.

Compared with U7A A65C A69C, U7A A21C is higher in yeast fitness: no more than 0.5 for the first, 0.54 for the second.

Compared with U7A A21G, U7A C55U A65G is lower in yeast fitness: 0.738 for the first, no more than 0.5 for the second.

Compared with U7A G9C G10A C30U C34G G68C, U7A A20G C61A is higher in yeast fitness: no more than 0.5 for the first, 0.616 for the second.

First: U7A C11U
Second: U7A C11A
The yeast fitness of the first is higher: 0.686 for the first, no more than 0.5 for the second.

First: U7A G18C C27G G38A
Second: U7A A65C
The yeast fitness of the first is lower: no more than 0.5 for the first, 0.917 for the second.

U7A A65G gave a yeast fitness of 1.03.
